From ChEMBL document CHEMBL3351861, “New synthetic sulfone derivatives inhibit growth, adhesion and the leucine arylamidase APE2 gene expression of Candida albicans in vitro” (2015)

Legend:
Candida albicans [1] = assay: Inhibition of cell adhesion of compound pre-treated Candida albicans CAI4 expressing delta-efg1/delta-cph1 gene to human Caco2 cells assessed as cell adhesion level at 8 ug/ml pre-incubated for 18 hrs by colony counting method (reference value: 1.22 +/- 0.78%); assay type: functional, Caco-2; design: scale not given: the % may be the effect or the level left
Candida albicans [2] = assay: Antifungal activity against Candida albicans CAI4 expressing delta-efg1 (EFG1) gene assessed as growth inhibition at 16 ug/ml by CLSI M27-A3 method; assay type: functional; conditions: read-out: GI
Summary of the method: (§1)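 CLSI M27-A3 broth microdilution in RPMI, read after 48 h. Strains pre-grown 18 h in YEPD at 30°C. Final inoculum 0.5×10^2–2.5×10^3 cells/ml. Two-fold dilutions in RPMI came from a 1600 µg/ml stock in water with 9% DMSO; final DMSO was 0.09%. OD405 read, % inhibition = 100 − (CTW−SCW)/(GCW−SCW). Triplicate on three occasions, mean±SD.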

Candida albicans [3] = assay: Antifungal activity against Candida albicans CAI4 expressing delta-efg1 gene assessed as growth inhibition at 1 ug/ml by CLSI M27-A3 method; assay type: functional; conditions: read-out: GI
Summary of the method: (§2)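 CLSI M27-A3 broth microdilution in RPMI. Final inoculum 0.5×10^2 to 2.5×10^3 cells/ml. Seven two-fold concentrations from 0.25 to 16 µg/ml, with DMSO held at 0.09% (v/v) in all wells. Compound-free growth controls and sterility controls are run for each strain. […] Triplicate on three occasions.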

Candida albicans [4] = assay: Antifungal activity against Candida albicans CAI4 expressing delta-cph1 (CPH1) gene assessed as growth inhibition at 4 ug/ml by CLSI M27-A3 method; assay type: functional; conditions: read-out: GI; summary of the method: as §1
Candida albicans [5] = assay: Inhibition of cell adhesion of compound pre-treated Candida albicans CAI4 expressing delta-cph1 (CPH1) gene to human Caco2 cells assessed as cell adhesion level at 2 ug/ml pre-incubated for 18 hrs by colony counting method (reference value: 5.37 +/- 12.4%); assay type: functional, Caco-2; design: scale not given: the % may be the effect or the level left
Candida albicans [6] = assay: Antifungal activity against Candida albicans CAI4 expressing delta-efg1 gene assessed as growth inhibition at 2 ug/ml by CLSI M27-A3 method; assay type: functional; conditions: read-out: GI; summary of the method: as §2
Candida albicans [7] = assay: Inhibition of cell adhesion of compound pre-treated Candida albicans CAI4 expressing delta-efg1 (EFG1) gene to human Caco2 cells assessed as cell adhesion level at 8 ug/ml pre-incubated for 18 hrs by colony counting method (reference value: 2.6 +/- 2.33%); assay type: functional, Caco-2; design: scale not given: the % may be the effect or the level left
Candida albicans [8] = assay: Antifungal activity against Candida albicans CAI4 expressing delta-efg1 gene assessed as growth inhibition at 4 ug/ml by CLSI M27-A3 method; assay type: functional; conditions: read-out: GI; summary of the method: as §2
Candida albicans [9] = assay: Antifungal activity against Candida albicans CAI4 expressing delta-cph1 (CPH1) gene assessed as growth inhibition at 0.25 ug/ml by CLSI M27-A3 method; assay type: functional; conditions: read-out: GI; summary of the method: as §1
Candida albicans [10] = assay: Antifungal activity against Candida albicans CAI4 expressing delta-cph1 gene assessed as growth inhibition at 0.25 ug/ml by CLSI M27-A3 method; assay type: functional; conditions: read-out: GI; summary of the method: as §1
Candida albicans [11] = assay: Antifungal activity against Candida albicans CAI4 expressing delta-cph1/delta-efg1 gene assessed as growth inhibition at 16 ug/ml by CLSI M27-A3 method; assay type: functional; conditions: read-out: GI; summary of the method: as §1
Candida albicans [12] = assay: Inhibition of cell adhesion of compound pre-treated Candida albicans SC5314 to human Caco2 cells assessed as cell adhesion level at 16 ug/ml pre-incubated for 18 hrs by colony counting method (reference value: 1.1 +/- 1.1%); assay type: functional, Caco-2; design: scale not given: the % may be the effect or the level left
Candida albicans [13] = assay: Inhibition of cell adhesion of compound pre-treated Candida albicans CAI4 expressing delta-cph1 gene to human Caco2 cells assessed as cell adhesion level at 16 ug/ml pre-incubated by colony counting method (reference value: 1.6 +/- 0.65%); design: scale not given: the % may be the effect or the level left
Candida albicans [14] = assay: Antifungal activity against Candida albicans 90028 assessed as growth inhibition at 2 ug/ml by CLSI M27-A3 method; assay type: functional; conditions: read-out: GI; summary of the method: as §1
Candida albicans [15] = assay: Inhibition of cell adhesion of compound pre-treated Candida albicans CAI4 expressing delta-efg1 (EFG1) gene to human Caco2 cells assessed as cell adhesion level at 16 ug/ml pre-incubated for 18 hrs by colony counting method (reference value: 2.6 +/- 2.33%); assay type: functional, Caco-2; design: scale not given: the % may be the effect or the level left
Candida albicans [16] = assay: Inhibition of cell adhesion of compound pre-treated Candida albicans CAI4 expressing delta-efg1/delta-cph1 gene to human Caco2 cells assessed as cell adhesion level at 4 ug/ml pre-incubated for 18 hrs by colony counting method (reference value: 1.22 +/- 0.78%); assay type: functional, Caco-2; design: scale not given: the % may be the effect or the level left
Candida albicans [17] = assay: Reduction in APE2 gene expression in compound pre-treated Candida albicans CAI4 expressing delta-efg1 gene grown under YEPD medium at 16 ug/ml pre-treated for 2 hrs measured after 18 hrs by RT-PCR method; assay type: functional
Summary of the method: (§3)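 YEPD-grown yeast (18 h, 30°C) washed and held at 10^4 cfu/ml in YEPD with 16 µg/ml sulfone for 2 h. Cells were then washed and regrown 18 h at 30°C in YEPD. Total RNA was reverse-transcribed and SYBR Green qPCR run (250 nM primers, 60 ng cDNA, 45 cycles). APE2 was normalized to ACT1 by 2^-ΔΔCt with strain 90028 as calibrator. Done in triplicate on three occasions.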

Candida albicans [18] = assay: Inhibition of cell adhesion of compound pre-treated Candida albicans SC5314 to human Caco2 cells assessed as cell adhesion level at 8 ug/ml pre-incubated for 2 hrs by colony counting method (reference value: 1.1 +/- 1.1%); design: scale not given: the % may be the effect or the level left
Candida albicans [19] = assay: Reduction in APE2 gene expression in compound pre-treated Candida albicans CAI4 expressing delta-efg1 gene grown on human Caco2 cells monolayer at 16 ug/ml pre-treated for 2 hrs measured after 6 hrs by RT-PCR method; assay type: functional, Caco-2
Summary of the method: (§4)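 Caco-2 was seeded at 1.2×10^5 cells/ml in EMEM (10% FCS, 1 mM pyruvate, no antibiotics) for 18 h at 37°C, 5% CO2. Yeast (10^4 cfu/ml) was pre-incubated 2 h in RPMI with 16 µg/ml sulfone, washed, resuspended in RPMI and inoculated onto the monolayer at 37°C. APE2 mRNA was measured by SYBR qPCR against ACT1 (2^-ΔΔCt, 90028 calibrator), in triplicate.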

Candida albicans [20] = assay: Reduction in APE2 gene expression in compound pre-treated Candida albicans SC5314 grown on human Caco2 cells monolayer at 16 ug/ml pre-treated for 2 hrs measured after 18 hrs by RT-PCR method; assay type: functional, Caco-2; summary of the method: as §4
Candida albicans [21] = assay: Reduction in APE2 gene expression in compound pre-treated Candida albicans CAI4 expressing delta-efg1 (EFG1) gene grown under YEPD medium at 16 ug/ml pre-treated for 2 hrs measured after 18 hrs by RT-PCR method; assay type: functional; summary of the method: as §3

SMILES | Activity (Candida albicans [1]) | inhibition of growth at 16 µg/mL (Candida albicans [2]) | inhibition of growth at 1 µg/mL (Candida albicans [3]) | inhibition of growth at 4 µg/mL (Candida albicans [4]) | Activity (Candida albicans [5]) | inhibition of growth at 2 µg/mL (Candida albicans [6]) | Activity (Candida albicans [7]) | inhibition of growth at 4 µg/mL (Candida albicans [8]) | inhibition of growth at 0.25 µg/mL (Candida albicans [9]) | inhibition of growth at 0.25 µg/mL (Candida albicans [10]) | inhibition of growth at 16 µg/mL (Candida albicans [11]) | Activity (Candida albicans [12]) | Activity (Candida albicans [13]) | inhibition of growth at 2 µg/mL (Candida albicans [14]) | Activity (Candida albicans [15]) | Activity (Candida albicans [16]) | Activity (Candida albicans [18]) | also measured
O=[N+]([O-])c1cc(S(=O)(=O)C(Cl)Cl)ccc1Cl | 0.48% | 99.2% | 99.4% | 98.7% | 1.43% | 99.4% | 1.18% | 99.5% | 91.8% | 97.7% | 99.7% | 0.68% | 1.03% | 99.5% | 0.79% | 0.36% | – | –
NNc1ccc(S(=O)(=O)C(Cl)(Br)Br)cc1[N+](=O)[O-] | 1.66% | 99.8% | 99.5% | 99.1% | 1.86% | 99.7% | – | 100% | 98.6% | 20% | 100% | 0.8% | 0.37% | 99.6% | 0.89% | 2.74% | 0.45% | ΔCt (Candida albicans [17]): 3.69; fold change (FC) (Candida albicans [19]): 10.27; ΔCt (Candida albicans [20]): 3.83; ΔCt (Candida albicans [21]): 3.44
O=[N+]([O-])c1cc(S(=O)(=O)C(Cl)(Cl)Br)ccc1Cl | 0.38% | 99.5% | 98.5% | 99.7% | 2.38% | 98.9% | 1.13% | 99% | 96.7% | 97.4% | 99.5% | 0.71% | 0.56% | 98.9% | 0.77% | 1.02% | 0.36% | –
